Measured values reported in ChEMBL document CHEMBL1148330, “Synthesis and biological evaluation of 14-alkoxymorphinans. 21. Novel 4-alkoxy and 14-phenylpropoxy derivatives of the mu opioid receptor antagonist cyprodime” (J Med Chem, 2004).

Assays:
Mus musculus [1] = test: Effective dose (sc) required for antinociceptive potency in vivo in the hotplate (HP) test in mice; format: functional
Mus musculus [2] = test: Effective dose (sc) required for antinociceptive potency in vivo in the paraphenylquinone writhing (PPQ) test in mice; format: functional
Mus musculus [3] = test: Effective dose (sc) required for antinociceptive potency in vivo in the tail-flick (TF) test in mice; format: functional
Mu-type opioid receptor [4] = molecular target: T1, Mu-type opioid receptor (Homo sapiens, UniProt P35372); test: Concentration necessary to produce 50% of the Emax value, i.e. to stimulate [35S]GTP-gamma-S, binding to recombinant human Opioid receptor mu 1 expressed in CHO cells; format: functional, cell-based
How it was run: (§1)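 Membranes from CHO cells stably expressing human µ, δ or κ opioid receptor, incubated with varying concentrations of compound in a [35S]GTPγS binding assay. Emax is % maximal stimulation of [35S]GTPγS binding. EC50 is the concentration giving 50% of the Emax value. Mean ± SEM.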

Mu-type opioid receptor [5] = molecular target: T1, Mu-type opioid receptor; test: Percent maximal stimulation of [35S]GTP-gamma-S, binding to recombinant human Opioid receptor mu 1 expressed in CHO cells; format: functional, cell-based; how it was run: as §1
[6] = molecular target: T2, Delta-type opioid receptor (Homo sapiens, UniProt P41143); test: Percent maximal stimulation of [35S]GTP-gamma-S, binding to recombinant human opioid receptor delta 1 expressed in CHO cells; format: functional, cell-based; how it was run: as §1
[7] = molecular target: T3, Kappa-type opioid receptor (Homo sapiens, UniProt P41145); test: Antagonistic activity against recombinant human Opioid receptor kappa 1 expressed in CHO cells when incubated with U69,593; format: functional, cell-based
How it was run: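 Membranes from CHO cells stably expressing the human κ opioid receptor, incubated with the agonist U69,593 in the presence of varying concentrations of compound. Antagonist Ke values reported as mean ± SEM.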

[8] = molecular target: T2, Delta-type opioid receptor; test: Concentration necessary to produce 50% of the Emax value, i.e. to stimulate [35S]GTP-gamma-S, binding to recombinant human opioid receptor delta 1 expressed in CHO cells; format: functional, cell-based; how it was run: as §1
[9] = molecular target: Kappa-type opioid receptor (Rattus norvegicus, UniProt P34975); test: Binding affinity determined by displacing [3H]U69,593 from Opioid receptor kappa 1 in rat brain membranes; format: cell membranes
How it was run: (§2)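 Competitive radioligand binding in rat brain membranes: [3H]DAMGO (µ), [3H][Ile5,6]deltorphin II (δ), [3H]U69,593 (κ). Ki reported as mean ± SEM. Selectivity ratios are Ki δ/Ki µ and Ki κ/Ki µ.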

Mu-type opioid receptor [10] = molecular target: Mu-type opioid receptor (Rattus norvegicus, UniProt P33535); test: Binding affinity determined by displacing [3H]DAMGO from Opioid receptor mu 1 in rat brain membranes; format: cell membranes; how it was run: as §2
[11] = molecular target: T3, Kappa-type opioid receptor; test: Concentration necessary to produce 50% of the Emax value, i.e. to stimulate [35S]GTP-gamma-S, binding to recombinant human Opioid receptor kappa 1 expressed in CHO cells; format: functional, cell-based; how it was run: as §1
[12] = molecular target: Opioid receptors; mu & delta (Rattus norvegicus) (UniProt P33533+P33535); test: Selectivity ratio of binding affinities between delta opioid receptors and mu opioid receptors in rat brain membranes; format: cell membranes; how it was run: as §2
Rattus norvegicus = species: Rattus norvegicus; test: Selectivity ratio of binding affinities between kappa opioid receptors and mu opioid receptors in rat brain membranes; format: cell membranes; how it was run: as §2
Mu-type opioid receptor [13] = molecular target: T1, Mu-type opioid receptor; settings: CHO
[14] = molecular target: T3, Kappa-type opioid receptor; test: Percent maximal stimulation of [35S]GTP-gamma-S, binding to recombinant human Opioid receptor kappa 1 expressed in CHO cells; format: functional, cell-based; how it was run: as §1

Opioid receptors; mu & delta (Rattus norvegicus), sequence (P33533 whole entry, looked up): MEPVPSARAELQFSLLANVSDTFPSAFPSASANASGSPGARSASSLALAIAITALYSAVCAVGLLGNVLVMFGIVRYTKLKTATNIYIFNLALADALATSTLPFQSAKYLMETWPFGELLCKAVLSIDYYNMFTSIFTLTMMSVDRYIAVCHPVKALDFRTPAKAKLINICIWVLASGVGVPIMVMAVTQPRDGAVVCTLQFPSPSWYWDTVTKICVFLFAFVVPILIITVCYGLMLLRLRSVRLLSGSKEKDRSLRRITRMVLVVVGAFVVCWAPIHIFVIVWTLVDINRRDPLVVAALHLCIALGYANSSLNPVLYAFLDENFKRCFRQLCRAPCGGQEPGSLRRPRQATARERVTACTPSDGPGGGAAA
Opioid receptors; mu & delta (Rattus norvegicus), sequence (P33535 whole entry, looked up): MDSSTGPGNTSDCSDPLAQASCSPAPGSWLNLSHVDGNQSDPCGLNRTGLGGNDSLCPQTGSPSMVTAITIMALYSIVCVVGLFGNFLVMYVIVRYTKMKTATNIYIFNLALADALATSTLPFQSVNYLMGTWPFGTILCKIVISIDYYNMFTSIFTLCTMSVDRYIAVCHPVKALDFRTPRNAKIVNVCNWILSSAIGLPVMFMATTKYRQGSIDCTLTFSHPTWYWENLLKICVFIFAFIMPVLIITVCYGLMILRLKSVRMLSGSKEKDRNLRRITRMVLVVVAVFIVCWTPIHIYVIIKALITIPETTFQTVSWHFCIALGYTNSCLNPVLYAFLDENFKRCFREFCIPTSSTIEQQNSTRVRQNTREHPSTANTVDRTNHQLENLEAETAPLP
Mu-type opioid receptor (Rattus norvegicus, UniProt P33535), sequence (P33535 whole entry): as the sequence (P33535 whole entry, looked up) above
T3 sequence (P41145 whole entry): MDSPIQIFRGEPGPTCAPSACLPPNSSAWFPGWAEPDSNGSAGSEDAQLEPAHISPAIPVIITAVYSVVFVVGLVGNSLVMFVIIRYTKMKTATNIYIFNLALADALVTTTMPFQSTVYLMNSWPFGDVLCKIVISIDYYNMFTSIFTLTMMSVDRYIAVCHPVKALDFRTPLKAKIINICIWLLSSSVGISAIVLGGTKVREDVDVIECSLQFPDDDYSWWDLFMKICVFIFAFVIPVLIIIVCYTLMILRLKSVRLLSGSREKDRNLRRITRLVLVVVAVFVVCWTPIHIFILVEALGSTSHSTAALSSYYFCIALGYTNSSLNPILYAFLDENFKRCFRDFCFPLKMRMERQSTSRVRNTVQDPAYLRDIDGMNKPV
T1 sequence (P35372 whole entry): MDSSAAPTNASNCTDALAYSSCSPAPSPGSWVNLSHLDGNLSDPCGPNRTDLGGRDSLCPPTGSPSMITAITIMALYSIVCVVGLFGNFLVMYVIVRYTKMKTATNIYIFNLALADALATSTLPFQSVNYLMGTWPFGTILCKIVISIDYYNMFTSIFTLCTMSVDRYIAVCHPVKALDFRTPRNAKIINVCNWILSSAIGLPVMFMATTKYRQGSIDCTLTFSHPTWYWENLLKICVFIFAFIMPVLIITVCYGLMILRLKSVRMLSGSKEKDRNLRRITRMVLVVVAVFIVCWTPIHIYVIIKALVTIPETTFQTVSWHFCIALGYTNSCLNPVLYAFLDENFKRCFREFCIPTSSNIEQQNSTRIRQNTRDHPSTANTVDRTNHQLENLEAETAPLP
T2 sequence (P41143 whole entry): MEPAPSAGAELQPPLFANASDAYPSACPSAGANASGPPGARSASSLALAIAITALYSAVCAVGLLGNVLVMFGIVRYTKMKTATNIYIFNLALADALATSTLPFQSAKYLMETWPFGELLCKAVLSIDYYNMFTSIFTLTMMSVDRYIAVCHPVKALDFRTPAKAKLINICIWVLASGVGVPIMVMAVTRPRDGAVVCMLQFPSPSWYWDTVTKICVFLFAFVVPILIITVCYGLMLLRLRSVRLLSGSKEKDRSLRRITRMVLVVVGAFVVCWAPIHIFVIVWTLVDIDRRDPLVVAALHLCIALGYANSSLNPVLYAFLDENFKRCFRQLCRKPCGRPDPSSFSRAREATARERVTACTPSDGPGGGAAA
Kappa-type opioid receptor (Rattus norvegicus, UniProt P34975), sequence (P34975 whole entry): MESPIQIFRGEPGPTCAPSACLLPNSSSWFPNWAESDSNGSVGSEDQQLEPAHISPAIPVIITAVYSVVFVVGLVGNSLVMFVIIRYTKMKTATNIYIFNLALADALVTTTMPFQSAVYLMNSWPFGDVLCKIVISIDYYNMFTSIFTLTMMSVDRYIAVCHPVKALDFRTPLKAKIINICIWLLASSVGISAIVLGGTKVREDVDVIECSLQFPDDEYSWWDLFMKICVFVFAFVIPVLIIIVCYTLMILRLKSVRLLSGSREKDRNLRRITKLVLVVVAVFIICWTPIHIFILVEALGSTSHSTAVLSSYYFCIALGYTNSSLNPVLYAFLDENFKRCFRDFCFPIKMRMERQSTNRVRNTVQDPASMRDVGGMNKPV

Compound | ED50 (Mus musculus [1]) | ED50 (Mus musculus [2]) | ED50 (Mus musculus [3]) | EC50 (Mu-type opioid receptor [4]) | Emax (Mu-type opioid receptor [5]) | Emax [6] | Ke [7] | EC50 [8] | Ki [9] | Ki (Mu-type opioid receptor [10]) | EC50 [11] | Selectivity ratio [12] | Selectivity ratio (Rattus norvegicus) | Ke (Mu-type opioid receptor [13]) | Emax [14]
COc1cccc2c1[C@]13CCN(CC4CC4)[C@H](C2)[C@]1(OCCCc1ccccc1)CCC(=O)C3 | 0.3 mg/kg | 0.06 mg/kg | 0.28 mg/kg | 0.00197 µM | 35% | 22% | 2.52 nM | 0.0206 µM | 7.36 µM | 0.34 µM | > 10 µM | 50 | 22 |  | 
CCCCOc1cccc2c1[C@]13CCN(CC4CC4)[C@H](C2)[C@]1(OC)CCC(=O)C3 |  |  |  | > 10 µM |  | 22% | 120 nM | 1.61 µM | 261 µM | 13.8 µM | > 10 µM | 55 | 19 | 11.1 nM | 
O=C1CC[C@@]2(OCCCc3ccccc3)[C@H]3Cc4cccc5c4[C@@]2(CCN3CC2CC2)C1O5 (some centres undefined) | 0.68 mg/kg | 0.0094 mg/kg | 0.187 mg/kg | 0.0098 µM | 43% | 17% | 8.54 nM | 0.0868 µM | 22.8 µM | 0.84 µM | > 10 µM | 55 | 27 |  | 
CCCCOc1cccc2c1[C@]13CCN(CC4CC4)[C@H](C2)[C@]1(OCCCc1ccccc1)CCC(=O)C3 |  |  |  |  |  |  |  |  | 150 µM | 14.9 µM |  | 16 | 10 |  | 
CO[C@@]12CCC(=O)C[C@@]13CCN(CC1CC1)[C@@H]2Cc1cccc(OCc2ccccc2)c13 |  |  |  |  |  |  |  |  | 56.8 µM | 11.6 µM |  | 18 | 4.9 |  | 
O=C1CC[C@@]2(OCCCc3ccccc3)[C@H]3Cc4cccc(O)c4[C@@]2(CCN3CC2CC2)C1 | 0.04 mg/kg | 0.0014 mg/kg | 0.05 mg/kg | 0.00347 µM | 35% | 49% |  | 0.00791 µM | 5.84 µM | 0.4 µM | 0.00451 µM | 13 | 15 |  | 45.8%
COc1cccc2c1[C@]13CCN(CC4CC4)[C@H](C2)[C@]1(OC)CCC(=O)C3 [CYPRODIME] |  |  |  |  | 33% | 18% | 26.1 nM | 1.1 µM | 109 µM | 10.6 µM | 0.117 µM | 39 | 10 | 12.4 nM | 18.8%
CO[C@@]12CCC(=O)C[C@@]13CCN(CC1CC1)[C@@H]2Cc1cccc(OCCCc2ccccc2)c13 |  |  |  |  |  |  |  |  | 208 µM | 43.3 µM |  | 33 | 4.8 |  | 
CCCCCCOc1cccc2c1[C@]13CCN(CC4CC4)[C@H](C2)[C@]1(OC)CCC(=O)C3 |  |  |  |  |  |  |  |  | 441 µM | 44.9 µM |  | 26 | 9.8 |  | 
CO[C@@]12CCC(=O)[C@]3(C)Oc4c(O)ccc5c4[C@@]31CCN(C)[C@@H]2C5 | 0.03 mg/kg | 0.009 mg/kg | 0.03 mg/kg |  |  |  |  |  |  |  |  |  |  |  | 
